The values below come from ChEMBL document CHEMBL1128238, “Synthesis and structure-activity relationships of dequalinium analogues as K+ channel blockers. Investigations on the role of the charged heterocycle” (J Med Chem, 1995).

The species named for experiment [1] is Rattus norvegicus. The experiment in a line: cells. As to conditions: Sympathetic neuron.
For experiment [2], the species on record is Rattus norvegicus. The experiment in a line: Ability to inhibit after-hyperpolarization (AHP) in cultured rat sympathetic neurons. (number of neurons tested, n=5). The format is functional. Particulars: Sympathetic neuron. The procedure, abridged: (§1)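 SK(Ca) block judged from inhibition of the after-hyperpolarization in cultured rat sympathetic neurones. Each compound was tested at two to four concentrations on at least three cells. Test concentrations above 10–30 μM were generally avoided. The time course of block onset was also noted.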

The species entered for experiment [3] is Rattus norvegicus. The experiment in a line: Ratio of the concentrations of the test compound and dequalinium that cause 50% inhibition, as determined in the same experiment was reported. (number of neurons tested, n=5). The format is functional. The procedure, abridged:
(§2)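 AHP inhibition recorded in cultured rat sympathetic neurones. Each compound was applied at two to four concentrations on at least three cells, generally not above 10–30 μM.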

Experiment [4] is filed under the species Rattus norvegicus. The experiment in a line: Ratio of the concentrations of the test compound and dequalinium that cause 50% inhibition, as determined in the same experiment was reported. (number of neurons tested, n=4). The format is functional. The procedure, abridged: as §2
The species entered for experiment [5] is Rattus norvegicus. The experiment in a line: Ability to inhibit after-hyperpolarization (AHP) in cultured rat sympathetic neurons. (number of neurons tested, n=4). The class given is functional. Particulars: Sympathetic neuron. The procedure, abridged:
as §1

For experiment [6], the species on record is Rattus norvegicus. The experiment in a line: Ratio of the concentrations of the test compound and dequalinium that cause 50% inhibition, as determined in the same experiment was reported. (number of neurons tested, n=6). The class given is functional. The procedure, abridged: as §2
For experiment [7], the species on record is Rattus norvegicus. The experiment in a line: Ability to inhibit after-hyperpolarization (AHP) in cultured rat sympathetic neurons. (number of neurons tested, n=6). The class given is functional. As to conditions: Sympathetic neuron. A digest of the protocol: as §1
The species named for experiment [8] is Rattus norvegicus. The experiment in a line: Ability to inhibit after-hyperpolarization (AHP) in cultured rat sympathetic neurons. (number of neurons tested, n=3). The class given is functional. As to conditions: Sympathetic neuron. A digest of the protocol: as §1
Experiment [9] is filed under the species Rattus norvegicus. The experiment in a line: Ratio of the concentrations of the test compound and dequalinium that cause 50% inhibition, as determined in the same experiment was reported. (number of neurons tested, n=3). The format is functional. A digest of the protocol:
as §2

Experiment [10] is filed under the species Rattus norvegicus. The experiment in a line: Ratio of the concentrations of the test compound and dequalinium that cause 50% inhibition, as determined in the same experiment was reported. (number of neurons tested, n=7). The format is functional. A digest of the protocol: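 AHP inhibition in cultured rat sympathetic neurones, with each compound at two to four concentrations on at least three cells. The equieffective molar ratio is the test compound's 50%-inhibitory concentration divided by that of dequalinium, both determined in the same experiment.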

For experiment [11], the species on record is Rattus norvegicus. The experiment in a line: Ability to inhibit after-hyperpolarization (AHP) in cultured rat sympathetic neurons. (number of neurons tested, n=7). The format is functional. As to conditions: Sympathetic neuron. The procedure, abridged:
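SK(Ca) block measured as inhibition of the after-hyperpolarization in cultured rat sympathetic neurones. Each compound was tested at two to four concentrations on at least three cells, generally not above 10–30 μM. Onset of block was also timed. The 50%-inhibitory concentration was determined.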

The species entered for experiment [12] is Rattus norvegicus. The experiment in a line: Ability to inhibit after-hyperpolarization (AHP) in cultured rat sympathetic neurons. (number of neurons tested, n=18). The class given is functional. Particulars: Sympathetic neuron. A digest of the protocol:
as §1

The species entered for experiment [13] is Rattus norvegicus. The experiment in a line: Ratio of the concentrations of the test compound and dequalinium that cause 50% inhibition, as determined in the same experiment was reported. (number of neurons tested, n=18). The format is functional. The procedure, abridged:
as §2

What is called IC50 is the midpoint of a concentration-inhibition curve. Low values mean greater potency, high ones weaker potency. `Nc1c2c(nc3ccccc13)CCCC2` [TACRINE] returned a concentration for half-maximal inhibition (IC50) in the experiment filed under Rattus norvegicus [1] of 30 µM.

In the experiment filed under Rattus norvegicus [2], `c1ccc2c[n+](CCCCCCCCCC[n+]3ccc4ccccc4c3)ccc2c1` gave an IC50 of 25 µM. Besides, the EMR in the experiment filed under Rattus norvegicus [3] amounted to 80.

Take `O=[N+]([O-])c1cc[n+]([O-])c(NCCCCCCCCCCNc2cc([N+](=O)[O-])cc[n+]2[O-])c1`: the EMR in the experiment filed under Rattus norvegicus [4] was greater than 30. For the same compound, the IC50 in the experiment listed under Rattus norvegicus [5] is greater than 30 µM.

`C[n+]1c(CCCCCCCCCCc2ccc3ccccc3[n+]2C)ccc2ccccc21`: in the experiment listed under Rattus norvegicus [6], the EMR was 130. Inhibition in the experiment listed under Rattus norvegicus [7] was half-maximal at 72 µM (IC50).

The compound `[Br-].[Br-].c1ccc2c(c1)ccc[n+]2CCCCCCCCCC[n+]1cccc2ccccc21` registered a 50% inhibitory concentration (IC50) in the experiment listed under Rattus norvegicus [2] of 21 µM. Besides, in the experiment listed under Rattus norvegicus [3], the EMR worked out at 15.

In turn, `CCCCCCCCCC[n+]1c(C)cc(N)c2ccccc21` came in with a half-maximal inhibitory concentration (IC50) in the experiment listed under Rattus norvegicus [8] of 5.5 µM. Also, the EMR in the experiment filed under Rattus norvegicus [9] was 4.7.

`Cc1cc(N)c2ccccc2[n+]1CCCC#CC#CCCC[n+]1c(C)cc(N)c2ccccc21`: half-maximal inhibition in the experiment listed under Rattus norvegicus [8] (IC50) was put at 1.6 µM. Moreover, the EMR in the experiment listed under Rattus norvegicus [9] is reported as 2.4.

For `C[n+]1c(CCCCCCCCCCCCc2ccc3ccccc3[n+]2C)ccc2ccccc21`, the EMR in the experiment listed under Rattus norvegicus [4] is listed as 33. The same compound gave an IC50 in the experiment filed under Rattus norvegicus [5] of 21 µM.

As to `Cc1n(C)c2ccccc2[n+]1CCCCCCCCCC[n+]1c(C)n(C)c2ccccc21.O.O.[Cl-].[Cl-]`, the EMR in the experiment listed under Rattus norvegicus [4] is reported as greater than 10. This compound also returned an IC50 in the experiment listed under Rattus norvegicus [5] greater than 10 µM.

In the case of `Nc1cc[n+](CCCC#CC#CCCC[n+]2ccc(N)cc2)cc1.O.O.[Cl-].[Cl-]`, in the experiment filed under Rattus norvegicus [4], the EMR worked out at 4.7.

Turning to `Cn1c[n+](CCCCCCCCCC[n+]2cn(C)c3ccccc32)c2ccccc21`, in the experiment listed under Rattus norvegicus [4], the EMR is reported as 77. In addition, in the experiment listed under Rattus norvegicus [5], the 50% inhibitory concentration (IC50) came to 16 µM.

Compound `c1ccc2c(NCCCCCCCCCCNc3c4ccccc4nc4ccccc34)c3ccccc3nc2c1` came in with a half-inhibitory concentration (IC50) in the experiment filed under Rattus norvegicus [8] of 6.7 µM. In the experiment filed under Rattus norvegicus [9], the EMR was 12.2.

`C[n+]1cccnc1NCCCCCCCCCCNc1nccc[n+]1C`: in the experiment filed under Rattus norvegicus [2], the IC50 is greater than 10 µM. For the same compound, the EMR in the experiment listed under Rattus norvegicus [3] was greater than 10.

In the experiment listed under Rattus norvegicus [2], `Brc1c[n+](CCCCCCCCCC[n+]2cc(Br)c3ccccc3c2)cc2ccccc12` registered a 50% inhibitory concentration (IC50) of 4.7 µM. Moreover, the EMR in the experiment filed under Rattus norvegicus [3] worked out at 7.6.

In the experiment filed under Rattus norvegicus [8], `COc1cc(CCCCCCCCCCc2cc(OC)c3ccccc3[n+]2C)[n+](C)c2ccccc12` came in with a 50% inhibitory concentration (IC50) of 9.5 µM. Also, the EMR in the experiment listed under Rattus norvegicus [9] was determined as 27.

In turn, `Nc1c2c([n+](CCCCCCCCCC[n+]3c4c(c(N)c5ccccc53)CCCC4)c3ccccc13)CCCC2` had an IC50 in the experiment listed under Rattus norvegicus [2] of 1 µM. Moreover, the EMR in the experiment listed under Rattus norvegicus [3] stood at 0.9.

For the compound `Nc1cc[n+](CCCCCCCCCC[n+]2ccc(N)cc2)cc1`, the EMR in the experiment listed under Rattus norvegicus [10] is 33. Half-maximal inhibition in the experiment filed under Rattus norvegicus [11] (IC50) required 35 µM.

Take `Nc1ccnc(NCCCCCCCCCCNc2cc(N)ccn2)c1`: the half-maximal inhibitory concentration (IC50) in the experiment filed under Rattus norvegicus [8] was found to be 5.5 µM. The EMR in the experiment listed under Rattus norvegicus [9] came to 5.

In the experiment listed under Rattus norvegicus [8], `CC[N+](CC)(CC)CCCCCCCCCC[n+]1c(C)cc(N)c2ccccc21.[I-].[I-]` yielded an IC50 of 18 µM. Further, in the experiment filed under Rattus norvegicus [9], the EMR was 17.

On to `Cc1cc(N)c2ccccc2[n+]1CCCCCCCCCC[n+]1c(C)cc(N)c2ccccc21.[Cl-].[Cl-]` [DEQUALINIUM CHLORIDE], for which it took 740 nM to reach half-maximal inhibition in the experiment listed under Rattus norvegicus [12] (IC50). For the same compound, the EMR in the experiment listed under Rattus norvegicus [13] stood at 1.

For `CCCC[n+]1c(C)cc(N)c2ccccc21`, the EMR in the experiment filed under Rattus norvegicus [9] worked out at 12.
